Most compounds without a hit are left out; they make up all but 1.2% or so of the library.
PERK inh = blocks human PERK kinase. Q9NZJ5. CHO PERK-DD fusion, SEAP luminescence translation reporter. inhibition, % at 5.6 µM. hit rate 0.17% among 220,000;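 active = inhibition above the mean inhibition of all tested compounds plus 3 SD, set separately per screening campaign, cut at about 2.9% in these data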;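 also: PERK kinase domain activated by AP20187 dimerizer at 100 nM; 0% = DMSO with dimerizer and 100% = rapamycin at 8.4 µM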
FXIIa inh = inhibitors of human coagulation factor XIIa; P00748; purified FXIIa, Boc-QGR-AMC fluorogenic substrate, 2 h; inhibition, % at 5 µM; hit rate 0.3% among 220,000; in the data active = inhibition above about 40%;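 also: 0% = enzyme with no compound and 100% = blank without enzyme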
Target sequence (P00748 20-372 limits assumed): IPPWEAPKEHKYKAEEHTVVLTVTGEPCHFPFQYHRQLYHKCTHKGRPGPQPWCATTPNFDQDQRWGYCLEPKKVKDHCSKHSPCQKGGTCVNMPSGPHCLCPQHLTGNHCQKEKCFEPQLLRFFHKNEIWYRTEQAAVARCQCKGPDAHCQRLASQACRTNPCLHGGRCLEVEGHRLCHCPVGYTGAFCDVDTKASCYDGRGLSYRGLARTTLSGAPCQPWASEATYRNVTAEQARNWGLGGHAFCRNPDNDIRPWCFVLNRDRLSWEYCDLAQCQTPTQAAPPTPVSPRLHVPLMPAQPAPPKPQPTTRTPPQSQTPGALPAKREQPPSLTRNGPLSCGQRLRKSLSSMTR
Target sequence (P00748 373-615 limits assumed): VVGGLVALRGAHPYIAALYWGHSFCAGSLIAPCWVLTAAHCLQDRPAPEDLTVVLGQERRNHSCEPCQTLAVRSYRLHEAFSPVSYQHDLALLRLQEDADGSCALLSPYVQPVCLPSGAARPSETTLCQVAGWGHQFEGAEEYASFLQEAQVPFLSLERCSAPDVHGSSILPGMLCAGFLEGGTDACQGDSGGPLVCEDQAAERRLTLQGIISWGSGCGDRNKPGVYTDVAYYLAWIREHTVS
FXIa inh 1536 = factor XIa (human) inhibition; P03951; purified FXIa, Boc-Glu-Ala-Arg-AMC fluorogenic substrate; inhibition, % at 5 µM; hit rate 0.14% among 220,000;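 active = inhibition of at least 40%; inactive = inhibition below 40%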;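 also: fluorescence of freed AMC excited at 355 nm; 0% = enzyme without compound and 100% = no enzyme blank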
Thrombin inh = inhibitors of human thrombin; alpha-thrombin, Boc-VPR-AMC fluorogenic substrate cleavage; hit rate 0.26% among 220,000; inhibition, % at 5 µM; P00734; AID 1046;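 active = inhibition at or above 40%; inactive = inhibition below 40%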;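 also: 0% = enzyme with no compound and 100% = wells without enzyme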
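System: Human alpha-thrombin protein | Medium: pH 7.5 Tris (50 mM) with NaCl 150 mM, Tween 20 0.05% | Times: Enzyme reaction carried out at room temperature | Detection: AMC fluorescence, 355/460 nm | Evaluation: Percent inhibition scaled between no-compound controls and no-enzyme blanks | Benchmarks: Enzyme without compound as high, wells lacking enzyme as low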
KLK5 inh = blocks human kallikrein 5 protease activity. Q9Y337. recombinant hK5, fluorogenic AMC substrate cleavage. inhibition, % at 5 µM. hit rate 0.59% among 210,000. AID 873;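 active = inhibition of 40% or more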;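 also: 0% = enzyme controls without compound and 100% = no-enzyme blanks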
Furin inh = human furin inhibition | purified furin, fluorogenic substrate cleavage | inhibition, % at 20 µM or 30 µM | hit rate 0.061% among 220,000; in the data active = inhibition above about 25%
Active calls of the source: *; . = no result shown; ! = not active in a repeat.

SMILES	PERK inh	FXIIa inh	FXIa inh 1536	Thrombin inh	KLK5 inh	Furin inh
COc1ccc(Cl)c(S(=O)(=O)N2CCCC2)c1	1	22	1	21	68*	-23
O=C(Nc1ccccc1)c1cccc(N2C(=O)CCC2=O)c1	1	17	11	19	63*	-19
COc1ccc(O)c(/C=N/NC(=O)c2cc(=O)[nH]c3ccccc23)c1	-1	66*	37	20	14	-6
O=C(Nc1ccccc1)N1CCCC1c1cccs1 (stereo not given)	1	-1	2	-6	3	-37
CN(C)CCNC(=O)/C=C/c1cn(-c2ccccc2)nc1-c1cc2ccccc2oc1=O	0	6	0	-2	3	-26
Cc1nc(-c2cnn(-c3ccccc3)c2)c2cc(C)oc2n1	-1	29	16	67*	4	-31
CCCOc1ccc(C2NC(=O)NC2=O)cc1 (stereo not given)	1	5	-6	0	-23	27*
COC(=O)c1nc(NC(=O)C(C)(C)C)n[nH]1	1	11	-26	56*	2	-15
Cc1ccc(NS(=O)(=O)c2ccc(C(=O)OCC(=O)Nc3cc(C)on3)cc2)cc1	0	30	102*	15	48*	9
CCC(C)(C)n1nnnc1C(c1cc2ccc(OC)cc2[nH]c1=O)N1CCN(C2CCCCC2)CC1 (stereo not given)	-1	-3	7	31	57*	-5
C=CCn1c(Cc2cccs2)nnc1SCC(=O)Nc1ccc(OC)c(OC)c1	1	20	-1	3	-7	-12
CCCC(=O)N=C1SC2CS(=O)(=O)CC2N1c1ccc(CC)cc1 (stereo not given)	0	41*	26	-6	-9	-21
CC1CC(C)(C)N(C(=O)CSc2ccc(-c3ccc(F)cc3)nn2)c2ccccc21 (stereo not given)	0	24	16	-6	-28	13
COC(=O)c1cc(CSc2nnc(NC3CCCCC3)s2)oc1C	0	22	6	17	42*	-10
COc1ccc(/C=C2/SC(=S)N(n3c(C)ccc3C)C2=O)cc1	1	84*	1	-8	-14	-11
COc1cc(C(=O)ON=C2C(C)=CC(=O)C=C2C)cc(OC)c1OC	1	32	2	7	6	-16
COC(=O)c1cccc(NS(=O)(=O)c2ccc(OC)c(OC)c2)c1C	0	50*	0	2	10	-5
CN(C)S(=O)(=O)c1ccc(NC=O)cc1	0	5	-2	.	8	-2
CCOc1ccccc1NC(=O)CN1C(=O)COc2ccc(Cl)cc21	-1	19	17	29	43*	-2
Cc1c(Cl)c([N+](=O)[O-])nn1CC(=O)NC(C)C1CC2CCC1C2 (stereo not given)	0	9	-4	2	-10	-8
CC1c2nc3ccccc3n2C(CC(=O)NCc2ccccn2)C(=O)N1Cc1ccccc1 (stereo not given)	0	8	2	0	-14	-34
CC(C)Nc1nc(C#N)nc(NC(C)C)n1	0	6	2	102*	97*	-32
CCCCCOc1ccc(C2NC(=O)NC2=O)cc1 (stereo not given)	1	2	-7	-5	-7	-16
COc1ccc2oc(C(=O)c3ccccc3)c(N)c2c1	1	28	15	26	49*	-12
CC#CC#Cc1cccc(=O)o1	2	12	6	5	5	-16
SMILES	PERK inh	FXIIa inh	FXIa inh 1536	Thrombin inh	KLK5 inh	Furin inh
O=C(Cn1ncc2c1-c1ccccc1OC2)Nc1ccc(Cl)cn1	0	27	4	-2	52*	-19
NC(=O)C1(N2CCCCC2)CCN(C(=O)CSc2nc3ccccc3s2)CC1	0	11	9	26	59*	-18
O=C(CCN1C(=O)c2ccccc2C1=O)N(CCO)Cc1ccccc1	0	9	15	0	-5	27*
Cc1cc(-c2nnco2)c(C)n1-c1ccc(F)cc1	0	-3	-13	4	-29	-14
CCOC(=O)Cc1csc(NC(=O)/C=C/c2ccc(OC)cc2)n1	0	11	4	11	-2	3
CCN(CC)C(=O)CSc1nc2ccccc2c(=O)n1CC	-2	17	5	22	88*	-9
Cc1ccc([N+](=O)[O-])c(C)[n+]1C	0	7	-2	-2	-9	-19
CCCn1c(=O)n(C)c(=O)c2c(SCC(=O)NCc3ccco3)nc(C3CC3)nc21	-1	12	-7	4	-9	-12
CCC(=O)OCCn1c(=O)c2cc3c(=O)n(CCOC(=O)CC)c(=O)c3cc2c1=O	1	54*	20	4	-2	-14
COc1ccc(CCc2nc(C)ccc2O)cc1	0	10	4	24	44*!	-16
O=C(COc1ccc(Cl)cc1Cl)N1CCCN(C(=O)COc2ccc(Cl)cc2Cl)CC1	-1	13	-1	1	20	-18
Nc1ccccc1C(=O)NCCN1CCNC1=O	0	6	4	0	3	-26
C=CCNC(=S)N/N=C/c1ccc(C)c([N+](=O)[O-])c1	0	106*	41*	24	62*	-11
CCn1c(=O)cc(SCC(=O)N2CCCCC2)c2ccccc21	-1	19	5	13	121*	-8
CCOC(=O)CN1C(=O)COc2ccc(Cl)cc21	0	-2	5	-18	2	-30
CCn1nnc2cc(C(=O)O)ccc21	1	0	-4	-12	-4	-11
COC(=O)C(CC(=O)O)NCc1ccco1 (stereo not given)	1	6	4	-6	-7	-6
Cc1onc(-c2ccccc2)c1C(=O)N(Cc1ccco1)Cc1cccs1	-2	21	40*	14	31	11
CC1(C)CC(=O)c2c(Cc3ccccc3)n[nH]c2C1	0	19	-1	14	50*	-6
Cc1ccc(/C=c2\sc3nc(-c4ccccc4Br)nn3c2=O)o1	1	6	8	104*	12	-23
CCNC(=S)N1CCC(NC(=O)C2CCCCC2)CC1	0	11	-2	-5	11	-11
COc1cccc2cc(C(=O)N3CCN(C45CC6CC(CC(C6)C4)C5)CC3)c(=O)oc12	-1	18	12	19	65*	-22
N=C(N)c1ccc(OCCCCCOc2ccc(C(=N)N)cc2)cc1	0	46*	10	25	-1	-16
Nc1nc(-c2ccc(Cl)cc2Cl)cn1N	3.1*	-15	-13	-13	-38	-6
Cc1nnc2n(c1=O)N=C(c1ccc(Cl)cc1)CS2	1	16	6	0	-16	-10
CN(C)CCNc1ncnc2c1sc1nc(-c3ccccc3)c3c(c12)CCCC3	-2	42*	25	17	18	-3

Screening data deposited in PubChem BioAssay by several laboratories.
